The list is not random: actives were taken first. Their share in the collection is about 4%.
Statin myotox sup = protects C2C12 myotubes from simvastatin toxicity; ATP luminescence, 48 h; scaled: DMSO 0, geranylgeraniol control 100; rescue of ATP level, % at 7.49 µM; 330,000 compounds, 0.78% hits; AID 602340;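 active means mean ATP rescue above about 67%, or every replicate alone reaching that limit, limit read from the data, passing the limit was not always enough; inconclusive means no clear call, values can overlap the other calls; inactive means mean under the limit and some replicate under it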;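 further: myotubes were challenged with 10 µM simvastatin during compound exposure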
SIRT5 block = blocks human SIRT5 desuccinylation of peptide; inhibition, % at 15 µM; Purified SirT5, succinyl-peptide AMC, trypsin-coupled fluorescence; AID 652115; Q9NXA8; 330,000 compounds, 1.1% hits; in the data active means inhibition above about 15%; inconclusive means no clear call, values can overlap the other calls
rRNA inh HTS = selective bacterial rRNA inhibition in E. coli; GFP signal change (wild-type ribosome), % (no concentration beside the values); 350,000 compounds, 1.6% hits; E. coli WT GFP vs humanized-ribosome RFP mutants, fluorescence, 24 h; stronger effect = lower value; DMSO median 0, no signal -100;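 active means significant combined selectivity score with lowered wild-type GFP, culture density cut under 30%, mutant RFP and density less affected; inactive means any of these conditions unmet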
FN deposit inh = fibronectin deposition inhibition | AID 743247 | 350,000 compounds, 0.086% hits | inhibition, % at 12.6 µM | AH1F fibroblasts, Alexa488-fibronectin deposition fluorescence, overnight;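 active means mean inhibition across replicates of 30% or more, regardless of how many single replicates reach that level; inconclusive means mean under 30% yet at least half of replicates reach 30%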
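Material: AH1F fibroblast monolayer depositing Alexa488-labelled fibronectin into matrix / Amount: 10000 AH1F cells per well / Signal: fluorescence 485/525 nm / Medium: DMEM, 2% serum / Compound: single dose, pinned / Incubation: 1 h cell adhesion before compound, then overnight fibronectin incubation / Reagent: Alexa488-FN, 24 nM final / Read-out: inhibition of fibronectin deposition signal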
FGF22 binding = shifts melting point of recombinant human FGF22 | 340,000 compounds, 1.5% hits | activity (Tm shift, normalised), % at 9.99 µM | recombinant FGF22 thermal shift, SYPRO orange fluorescence; percent of sucrose octasulfate shift, DMSO zero;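 active means mean Tm shift, scaled 0 neutral to 100 positive control, at about 1.3% or above, every replicate too, limit read from the data; inconclusive means no clear call, values can overlap the other calls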
Target sequence (Q9HCT0 whole entry, looked up): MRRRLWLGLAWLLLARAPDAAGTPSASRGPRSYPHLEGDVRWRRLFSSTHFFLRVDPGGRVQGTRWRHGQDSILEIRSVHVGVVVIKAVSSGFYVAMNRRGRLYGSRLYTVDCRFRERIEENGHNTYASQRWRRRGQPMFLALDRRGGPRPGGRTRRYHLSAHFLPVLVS
E-selectin induc = E-selectin induction on HUVECs | P16581 | HUVEC E-selectin immunofluorescence imaging; normalized: neutral wells 0, TNF-alpha wells 100 | activation, % at 7.58 µM | 260,000 compounds, 0.37% hits;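 active means mean E-selectin-positive cell signal at least 10% of the positive control, reached in at least 60% of replicates, without over 20% cell loss; inconclusive means no rule given, readout overlaps actives, possibly toxicity-flagged; inactive means the rest, including those meeting only one limit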
Target sequence (P16581 whole entry, looked up): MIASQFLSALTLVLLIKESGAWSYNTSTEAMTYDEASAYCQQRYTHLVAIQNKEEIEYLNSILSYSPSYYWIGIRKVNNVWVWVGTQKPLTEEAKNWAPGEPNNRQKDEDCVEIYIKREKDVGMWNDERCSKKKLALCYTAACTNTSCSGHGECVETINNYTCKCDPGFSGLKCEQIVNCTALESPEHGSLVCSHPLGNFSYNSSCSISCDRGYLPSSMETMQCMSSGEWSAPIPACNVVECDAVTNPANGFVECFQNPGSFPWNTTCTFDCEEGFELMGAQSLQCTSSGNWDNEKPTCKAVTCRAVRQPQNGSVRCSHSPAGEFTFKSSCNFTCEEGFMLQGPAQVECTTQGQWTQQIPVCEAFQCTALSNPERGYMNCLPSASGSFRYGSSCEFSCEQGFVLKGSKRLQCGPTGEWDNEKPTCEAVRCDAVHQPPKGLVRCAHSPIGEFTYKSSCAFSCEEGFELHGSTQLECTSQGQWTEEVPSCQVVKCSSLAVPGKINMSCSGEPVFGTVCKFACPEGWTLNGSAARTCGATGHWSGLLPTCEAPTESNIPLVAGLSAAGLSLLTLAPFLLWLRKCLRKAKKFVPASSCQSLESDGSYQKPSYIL
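System: HUVEC / Compound: single concentration / Signal: immunofluorescence imaging / Read-out: percent E-selectin-positive cells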
AID977621 = growth inhibition of wild-type GFP E. coli, dose response, H69 mutant RFP, cherry-pick; shares compounds with rRNA inh HTS; E. coli wild-type GFP strain growth, fluorescence, 24 h; activity change, negative = inhibition at 50 µM; 1,900 tested, under 10 active;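 active means Wild-type ribosome reporter drop at least double the humanized mutant ribosome reporter drop, growth loss under a set limit; inconclusive means no clear call, values can overlap the other calls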;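 further: wild-type GFP and H69 mutant RFP strains grown together 50/50 in each well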
AID977628 = E. coli growth inhibition, wild-type GFP versus h24 humanized RFP strain, dose response, h24 mutant RFP vs wild-type GFP, cherry-pick; AID 977628; shares compounds with rRNA inh HTS; E. coli WT GFP strain growth, fluorescence, 24 h; activity change, negative = inhibition at 50 µM; 1,900 tested, under 10 active;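 active means compound lowering the normal-ribosome reporter at least twice as much as the humanized-ribosome reporter, growth loss under a set limit; inconclusive means no clear call, values can overlap the other calls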;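 further: wild-type GFP and h24 humanized RFP strains co-cultured 1 to 1 per well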
Hits are given with their value; - = inactive; ? = inconclusive; . = no result given.

SMILES | Statin myotox sup | SIRT5 block | rRNA inh HTS | FN deposit inh | FGF22 binding | E-selectin induc | AID977621 | AID977628
Cc1noc(C)c1NC(=O)N[C@H]1CC[C@@H](CC(=O)Nc2ccc(-c3ccccc3)cc2)O[C@@H]1CO | - | - | - | - | - | - | . | .
CCc1ccc(OCC(=O)NCc2ccco2)c(Br)c1 | - | - | -21.2 | . | - | . | - | .
C[C@@H]1CN([C@H](C)CO)C(=O)c2cccc(NS(=O)(=O)c3cccs3)c2O[C@@H]1CN(C)C(=O)Nc1ccc(F)cc1 | - | - | - | - | - | - | . | .
CC(C)(C)Cc1c(-c2ccc(Cl)cc2)nc2ccc(Cl)cn12 | - | - | - | - | - | - | . | .
c1ccc2c(c1)CSc1ccccc1N2 | . | - | -23.8 | - | - | - | - | -
O=C(O)c1ccccc1-c1ccccc1C(=O)Nc1ccc2c(c1)CCC2 | - | - | -21.4 | - | - | - | - | .
O=C(C[C@H]1CC[C@H]2[C@@H](COC[C@@H](O)CN2C(=O)C2CC2)O1)NCc1ccccc1Cl | - | - | - | - | - | - | . | .
COc1cc(NC(=O)c2ccc(Cl)cc2)c(OC)cc1NC(=O)CN1CCCCC1 | . | - | -26 | - | - | . | - | -
CC(=O)Nc1ccc(NC(=O)CSC2=NS(=O)(=O)c3cc(F)ccc3N2)cc1 | - | - | - | - | - | - | . | .
NC(=O)c1cc(NC(=O)c2cc(Br)c(Br)s2)cc(C(N)=O)c1 | . | - | -24 | - | 43 | . | . | ?
CCN(C(=O)c1ccnc(C(C)(C)C)c1)c1ccccc1 | - | - | -34 | . | - | . | . | ?
COc1ccc2c3c(n(C)c2c1)[C@@H](CO)N(Cc1ccccc1)CC31CN(S(C)(=O)=O)C1 | . | . | - | . | . | - | . | .
CCCC#Cc1ccc2c(c1)O[C@@H](CN(C)C(=O)c1ccccc1F)[C@H](C)CN([C@@H](C)CO)S2(=O)=O | - | - | - | - | - | - | . | .
CO[C@@H]1CN(C)C(=O)c2cc(NS(=O)(=O)c3ccc(C)cc3)ccc2OC[C@@H](C)NC[C@@H]1C | - | - | - | - | - | - | . | .
Cc1ccsc1C(=O)N1CCCC(C(=O)c2cc(F)ccc2F)C1 (stereo not given) | - | - | -16 | - | - | - | . | ?
O=C(NCc1ccc(Cl)cc1)c1csc(-c2cccnc2)n1 | - | - | -37 | - | - | - | ? | .
COCC#Cc1ccc([C@@H]2[C@H](CO)N3C(=O)CN(C(=O)C4CCCC4)C[C@@H]23)cc1 | . | - | - | - | . | - | . | .
Cc1ccc(S(=O)(=O)N(C)C[C@H]2Oc3c(NS(=O)(=O)c4cccs4)cccc3C(=O)N([C@@H](C)CO)C[C@H]2C)cc1 | - | - | - | . | - | - | . | .
COc1ccc(C(=O)C[n+]2ccc3c(c2)nc(-c2cc(OC)c(OC)cc2OC)n3C)cc1 | - | - | -28 | . | - | . | ? | -
Cc1cc(NCc2ccccn2)n2nc(C)c(-c3ccccc3)c2n1 | . | - | -46.7 | - | - | - | - | ?
O=C(CCC(=O)N1CCN(c2ccc(F)cc2)CC1)c1ccc(F)cc1 | . | - | -20.5 | - | - | . | - | -
CC(OC(=O)COc1ccccc1)C(=O)NC1CCCC1 (stereo not given) | - | - | -18 | - | - | - | . | -
O=C(Nc1ccc(N2CCCCC2)cc1)c1ccc([N+](=O)[O-])o1 | - | - | - | - | - | . | . | .
CC(C)(C)c1ccc(C(=O)NC(=S)NCc2ccco2)cc1 | - | - | - | - | - | - | . | .
CC1Cc2ccccc2N1C(=O)COc1ccc2c(c1)OCO2 (stereo not given) | . | - | -22.4 | - | - | - | . | -
SMILES | Statin myotox sup | SIRT5 block | rRNA inh HTS | FN deposit inh | FGF22 binding | E-selectin induc | AID977621 | AID977628
O=C(CCC(=O)c1cccs1)OCC(=O)c1ccc(Cl)s1 | - | - | -17.8 | . | . | . | - | .
COC(=O)c1sc(-c2ccc(C(C)(C)C)cc2)cc1NC(=O)c1ccccc1C(=O)O | . | - | -17 | - | - | - | - | .
CCCNC(=O)Nc1ccc2c(c1)C(=O)N(C)C[C@H](OC)[C@@H](C)CN(C(=O)CC)[C@H](C)CO2 | - | . | - | - | . | - | . | .
COc1ccccc1CNC(=O)c1cc2sccc2n1C | . | - | -20 | . | - | . | - | .
Cc1nn(Cc2cccc(F)c2)c(C)c1NC(=O)c1c(Cl)cnn1C | . | - | -18 | - | - | . | - | -
CCCc1nc2ccc(Br)cn2c1Cc1cccc(Cl)c1 | - | - | -21.9 | - | - | - | - | -
O=C(N/N=C/c1ccccc1)C(=O)N/N=C/c1ccccc1 | - | - | - | - | - | . | . | .
COc1ccc(C(=O)N2c3ccc(F)cc3CCC2C)cc1OC (stereo not given) | - | . | . | - | . | . | . | .
Cn1c(=O)c2c(nc(N3CCOCC3)n2C/C=C/c2ccccc2)n(C)c1=O | . | - | -18.4 | - | - | - | - | -
O=C1c2ccccc2C(=O)N1C1CCN(Cc2cccc(OCCO)c2)CC1 | . | . | . | . | - | . | . | .
COc1ccccc1CNC(=O)CN1C(=O)NC(c2ccccc2)(c2ccccc2)C1=O | - | - | -16 | - | - | - | - | .
C[C@@H]1CN([C@@H](C)CO)C(=O)c2cccc(N(C)C)c2O[C@H]1CN(C)S(C)(=O)=O | - | - | - | - | - | - | . | .
CC(C)(C)N(Cc1ccccc1)C(=O)COC(=O)Cn1cnc2ccccc2c1=O | . | - | -31.7 | - | - | - | - | -
COc1ccccc1C#Cc1cnc2c(c1)C(=O)N([C@@H](C)CO)C[C@H](C)[C@@H](CN(C)C(C)=O)O2 | - | - | - | . | - | - | . | .
COc1cccc(C(=O)NC2CC3CCCC(C2)N3S(=O)(=O)c2ccccc2)c1 (stereo not given) | - | - | -31 | - | - | - | ? | .
COc1ccc(Nc2nc(NCCO)nc(N3CCCC3)n2)cc1 | - | . | -16 | - | - | - | - | ?
C[C@@H]1CN([C@H](C)CO)C(=O)c2cc(N(C)C)ccc2O[C@@H](C)CCCCO[C@@H]1CN(C)S(=O)(=O)c1ccccc1 | - | - | - | . | - | - | . | .
Cc1cc(NC(=O)CCN2C(=O)C3C4C=CC(C4)C3C2=O)ccc1Br (stereo not given) | - | - | -21 | - | - | - | - | -
Cc1cccc(OCCCOc2cccc3cccnc23)c1C | - | . | . | . | . | . | . | .
CN1C(=O)c2cc(NC(=O)c3ccc(F)cc3)ccc2OC[C@H]2O[C@@H](CC(=O)N3CCOCC3)CC[C@H]21 | - | - | - | - | - | - | . | .
C[C@@H]1CN([C@H](C)CO)C(=O)Cc2cc(NS(=O)(=O)c3ccc(Cl)cc3)ccc2O[C@@H]1CN(C)S(=O)(=O)c1ccc(F)cc1 | - | - | - | . | - | - | . | .
C[C@H](CO)N1C[C@H](C)[C@@H](CN(C)Cc2ccc3c(c2)OCO3)OCCCC[C@H](C)Oc2ccc(NS(=O)(=O)c3ccccc3)cc2C1=O | . | - | - | - | . | . | . | .
Cc1cc(C(=O)Nc2cccc3c2O[C@H](CN(C)S(=O)(=O)c2ccc(Cl)cc2)[C@H](C)CN([C@@H](C)CO)C3=O)n(C)n1 | - | - | -24 | . | - | - | - | ?

Screening data as filed in PubChem BioAssay.
